Laboratory results taken from PubChem BioAssay.
Calls of active or inactive are those of the source.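 The calls were made as follows, unless noted: active = potentiation averaged over duplicate wells exceeding buffer-only control mean by more than 3 SD; inactive = the rest.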

Test system: not listed separately
Experiment: nonspecific flux increase, KCNQ1-free cells – parental CHO cells, counter-screen for KCNQ1 potentiator project (AID 493006;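 active = duplicate-averaged activation above buffer control mean plus 5 SD of those controls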;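 as to activation: fluorescence ratio of max minus min over baseline after K+ and Tl+ depolarization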)
Settings: parental CHO-K1 cells, FluxOR thallium flux, at 10 µM; stronger effect = higher value
Summary of the method: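 Benchmarks – buffer and R-L3 controls · Assay system – untransfected host CHO-K1 cells with FluxOR thallium dye · Measure – fluorescence change ratio scaled 0% buffer, 100% R-L3 · Technique – kinetic thallium-flux fluorescence · Timing – overnight 37 °C plating, 90 min RT dye, 20 min compound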

| Compound | outcome | activation |
| --- | --- | --- |
| CC1(C)CC(N2CCOCC2)=CC(=[N+]2CCOCC2)C1 | inactive |  |
| C=CCn1c(SCC(N)=O)nc2scc(-c3ccc(C)o3)c2c1=O |  | 223% (active) |
| CCCCn1c(-c2csc3c2CCC(C)C3)n[nH]c1=S (centres undefined) |  | 145% (active) |
| Cc1ccc(N(C(=O)c2ccco2)C(C(=O)NC2CCCC2)c2cccnc2)cc1C (centres undefined) | inactive |  |

Target: Potassium voltage-gated channel subfamily KQT member 1 (Homo sapiens) (UniProt P51787)
Sequence (P51787 whole entry, looked up): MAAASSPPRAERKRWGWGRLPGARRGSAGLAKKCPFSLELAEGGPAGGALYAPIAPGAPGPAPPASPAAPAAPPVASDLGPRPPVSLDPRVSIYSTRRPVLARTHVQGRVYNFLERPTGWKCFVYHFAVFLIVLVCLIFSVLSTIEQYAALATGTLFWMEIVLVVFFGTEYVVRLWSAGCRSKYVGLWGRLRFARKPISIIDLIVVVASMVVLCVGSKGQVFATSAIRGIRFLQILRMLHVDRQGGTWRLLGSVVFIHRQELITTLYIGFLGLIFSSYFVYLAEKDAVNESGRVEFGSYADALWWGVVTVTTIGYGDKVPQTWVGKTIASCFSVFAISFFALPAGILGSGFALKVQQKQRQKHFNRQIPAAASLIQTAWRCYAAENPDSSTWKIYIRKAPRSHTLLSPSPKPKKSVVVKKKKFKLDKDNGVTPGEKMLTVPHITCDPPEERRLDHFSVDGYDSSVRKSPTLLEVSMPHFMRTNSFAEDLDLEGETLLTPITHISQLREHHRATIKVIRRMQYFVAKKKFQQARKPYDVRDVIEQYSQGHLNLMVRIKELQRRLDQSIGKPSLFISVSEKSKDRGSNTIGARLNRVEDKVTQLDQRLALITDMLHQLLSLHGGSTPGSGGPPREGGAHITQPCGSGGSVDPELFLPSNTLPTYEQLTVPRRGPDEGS
Experiment: enhancement of KCNQ1 channel thallium flux – FluxOR thallium flux, CHO cells, duplicates, confirmation (AID 493007);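 as to outcome: cells depolarized by a potassium plus thallium sulfate stimulus after compound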
Settings: KCNQ1 cell line, FluxOR thallium flux fluorescence, at 10 µM; stronger effect = higher value, % of reference activator effect, buffer zero
Summary of the method: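 Material: CHO cells stably expressing the KCNQ1 potassium channel / Times: dye 90 min then compound 20 min, both at room temperature / Detection: kinetic thallium influx fluorescence with FluxOR dye, 10 s baseline, 110 s post-stimulus / Benchmarks: buffer-only wells as 0% and R-L3 activator as 100% / Replicates: each compound tested in duplicate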

| Compound | potentiation | outcome |
| --- | --- | --- |
| CCCc1cc2c(-c3ccccc3)cc(=O)oc2cc1OCc1ccc(C(=O)O)o1 | 73% (active) |  |
| O=C(c1cc([N+](=O)[O-])cc([N+](=O)[O-])c1)N1CCCc2ccccc21 |  | inactive |
| O=c1c2ccccc2nc(-c2cccc(Cl)c2)n1O | 100% (active) |  |
| CC(C)(C)NC(=O)C(=O)NNC(=O)c1cccc(F)c1 | 87.5% (active) |  |
| CC1=NN(C(=O)c2csc(C(C)C)c2)C(O)(C(F)(F)F)C1 (centres undefined) | 61.5% (active) |  |
| CCS(=O)(=O)Nc1ccc(C(=O)CC2(O)C(=O)Nc3ccccc32)cc1 (centres undefined) |  | inactive |
| Cc1onc(-c2ccccc2)c1C(=O)N1CCN(S(=O)(=O)c2ccc(OC(F)(F)F)cc2)CC1 |  | inactive |
| CCNC(=S)/N=C(\N)Nc1nc(C)c2cc(C)ccc2n1 |  | inactive |
| O=C(O)c1ccc2c(c1)C(=O)N(Cc1ccccc1)C2=O |  | inactive |
| Cc1cc(C(c2cc(C)c(N)c(C)c2)c2ccco2)cc(C)c1N | 138% (active) |  |
| O=C(/C=C/c1ccccc1)C1C(=O)c2ccccc2C1=O | 25.5% (active) |  |
| Cc1cccc(-n2c(=S)[nH]c3sc4c(c3c2=O)CCc2ccccc2-4)c1 | 149% (active) |  |
| CCC1Oc2ccc(C)cc2N(CC(=O)N(Cc2ccc(C)o2)C2CC(C)(C)NC(C)(C)C2)C1=O (centres undefined) | 63.5% (active) |  |
| COc1ccccc1C(=O)Nc1ccnn1C1CCN(CCCC2CCCC2)CC1 |  | inactive |
| O=C(NNC(=S)NC(=O)c1ccco1)c1ccc(F)cc1 | 69% (active) |  |
| CC(C)(C)NC(=O)C(=O)NNC(=O)c1ccc(C(C)(C)C)cc1 | 112% (active) |  |
| O=C(NC(=S)N1CCN(c2nc(-c3ccccc3)cs2)CC1)c1cncc(Br)c1 | 223% (active) |  |
| CCOC(=O)c1sc(NC(=S)NC(=O)c2ccc(OC)cc2)nc1C |  | inactive |
| S=c1nc(Cc2ccc(Cl)cc2)[nH]c2ccccc12 | 148% (active) |  |
| Cc1ccc(C(=O)Nc2nnn(C)n2)cc1 |  | inactive |

| Compound | potentiation | outcome |
| --- | --- | --- |
| O=C(COc1ccccc1)NC(=S)N1CCc2ccccc21 | 20% (active) |  |
| Cc1ccc(-c2c(C(=O)O)c3ccccc3[nH]c2=O)cc1 |  | inactive |
| CCOC(=O)/C(C)=N/NC(=O)c1cccc([N+](=O)[O-])c1 | 49% (active) |  |
| CCOC(=O)NC(=S)Nc1ccc(C(C)(C)C)cc1Br | 123% (active) |  |
| COc1ccccc1CNC(=O)COC(=O)c1nccnc1N |  | inactive |
| COc1ccc(C)cc1-n1c(SCC(=O)Nc2cc(C)on2)nc2ccccc2c1=O |  | inactive |
| Cc1c(Cl)cccc1NC(=O)Cn1c(CCC(=O)O)ccc1-c1ccccc1 |  | inactive |
| N=c1ccn(CC(=O)c2ccc(-c3ccccc3)cc2)cc1 |  | inactive |
| CC(C)Cc1c2c([nH]c(=S)c1C#N)CCCC2 |  | inactive |
| Cc1[nH]n2c(=O)cc(C(C)(C)C)nc2c1-c1ccccc1 | 33.5% (active) |  |
| S=c1nc(COc2ccccc2)[nH]c2ccccc12 | 212% (active) |  |
| COC(=O)c1c(NC(=S)Nc2ccc(F)cc2[N+](=O)[O-])sc2c1CCCCC2 | 32.5% (active) |  |
| COc1ccc(NC(=O)C(=O)NNC(=O)c2cccs2)c(OC)c1 | 37.5% (active) |  |
| O=C1NC(=S)S/C1=C\c1ccc2ccccc2c1 | 82% (active) |  |
| Cc1ccc(S(=O)(=O)N2CCN(C(=O)CCC(=O)OCC(=O)Nc3cccc(C#N)c3)CC2)cc1 |  | inactive |
| CCNC(=S)Nc1scc(-c2ccccc2)c1C(=O)OCC | 44% (active) |  |
| CC1(C)CC(N2CCOCC2)=CC(=[N+]2CCOCC2)C1 |  | inactive |
| C=CCn1c(SCC(N)=O)nc2scc(-c3ccc(C)o3)c2c1=O | 79.5% (active) |  |
| CCCCn1c(-c2csc3c2CCC(C)C3)n[nH]c1=S (centres undefined) | 75.5% (active) |  |
| Cc1ccc(N(C(=O)c2ccco2)C(C(=O)NC2CCCC2)c2cccnc2)cc1C (centres undefined) |  | inactive |
